Where two headings read alike, the source gives them in different places. Each block holds one compound with its values, some of them ahead of it.
Key:
[1] = type: in vivo, human; conditions: for Change in AUCss on fostamatinib co-administration with OC / Change in Cmax,ss on fostamatinib co-administration with OC: increase in exposure
[2] = test system: progesterone, luteinizing hormone, follicle-stimulating hormone, sex hormone-binding globulin; experiment: OC interaction study, pharmacodynamics; type: in vivo, human
[3] = test system: international normalized ratio (INR); experiment: Warfarin interaction study, pharmacodynamics; parameters: species or system human; conditions: in vivo
[4] = Safety and tolerability, all three studies; type: in vivo, human
Summary of the method: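 Healthy subjects. Safety set was everyone given at least one dose of investigational product, with all available data used. Assessed throughout: incidence and severity of adverse events, clinical laboratory data, vital signs, 12-lead ECG and physical examination. AEs were tabulated by MedDRA. In the statin study, single statin doses were given alone and then with fostamatinib in a two-period, fixed-sequence design.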

BCRP = conditions: read-out: half maximal inhibitory concentration (IC50), BCRP; in vitro; ref AstraZeneca, data on file; cited from earlier work
[5] = for Increase in AUC with fostamatinib / Individual Cmax differences (warfarin alone to warfarin plus fostamatinib): human; for Increase in AUC with fostamatinib / Individual Cmax differences (warfarin alone to warfarin plus fostamatinib) / Individual AUC differences / Prolongation of t½λz: in vivo
[6] = not given; remark: listed apart in the source
[7] = typical value; not determined in the current studies; cited from earlier work
[8] = cited from earlier work
[9] = fostamatinib co-administration with OC

AUCss ratio Microgynon + fostamatinib/microgynon alone ([1]; geometric LS mean ratio): 128.2% | Cmax,ss ratio Microgynon + fostamatinib/microgynon alone ([1]; geometric LS mean ratio): 134.3% | Change in AUCss on fostamatinib co-administration with OC [1]: 28% | Change in Cmax,ss on fostamatinib co-administration with OC [1]: 34%
SMILES: C#C[C@]1(O)CC[C@H]2[C@@H]3CCc4cc(O)ccc4[C@H]3CC[C@@]21C [Ethinyl estradiol, ethinyl estradiol]

SMILES: COc1cc(Nc2ncc(F)c(Nc3ccc4c(n3)N(COP(=O)(O)O)C(=O)C(C)(C)O4)n2)cc(OC)c1OC [Fostamatinib, fostamatinib]
Decrease in exposure to follicle-stimulating hormone [2, 9]: ≈ 20% | Decrease in exposure to luteinizing hormone [2, 9]: ≈ 20% | Luteinizing hormone AUCss ratio Microgynon + fostamatinib/microgynon alone ([2]; in vivo): 83.2% | Luteinizing hormone Cmax,ss ratio Microgynon + fostamatinib/microgynon alone ([2]; in vivo): 75.6% | Progesterone AUCss ratio Microgynon + fostamatinib/microgynon alone ([2]; in vivo): 104.3% | Progesterone Cmax,ss ratio Microgynon + fostamatinib/microgynon alone ([2]; in vivo): 99.8% | AUCINR,0–168 ratio Warfarin + fostamatinib/warfarin alone [3]: 97.0% | INRmax ratio Warfarin + fostamatinib/warfarin alone [3]: 89.7% | Tolerability [4]: well tolerated | IC50 (BCRP): 50 nM

AUCss ratio Microgynon + fostamatinib/microgynon alone ([1]; geometric LS mean ratio): 105.1% | Change in AUCss on fostamatinib co-administration with OC [1]: 5% | Change in Cmax,ss on fostamatinib co-administration with OC [1]: −3%
SMILES: C#C[C@]1(O)CC[C@H]2[C@@H]3CCC4=CC(=O)CC[C@@H]4[C@H]3CC[C@@]21CC [Levonorgestrel, levonorgestrel]

Cmax,ss, geometric mean ([1]; Fostamatinib + OC, period 2 day 21): 812 ng/mL | Cmax,ss, geometric mean ([5]; Fostamatinib + warfarin): 557 ng/mL | Increase in exposure (fostamatinib combined with rosuvastatin): ≈ 10% | Increase in exposure ([6]; fostamatinib combined with simvastatin): ≈ 10%
SMILES: COc1cc(Nc2ncc(F)c(Nc3ccc4c(n3)NC(=O)C(C)(C)O4)n2)cc(OC)c1OC [R406]
IC50 (BCRP): 31 nM | half-life [7]: ~ 14 h

SMILES: CC(=O)C[C@H](c1ccccc1)c1c(O)c2ccccc2oc1=O [R-Warfarin, R-warfarin]
Increase in AUC with fostamatinib [5]: 18% | Individual Cmax differences (warfarin alone to warfarin plus fostamatinib) [5]: −16.1 to 22% | Individual AUC differences [5]: 5.0-33.0% | Prolongation of t½λz [5]: approximately 6 h

Increase in AUC with fostamatinib (human, in vivo): 96% | Increase in Cmax with fostamatinib (human, in vivo): 88%
SMILES: CC(C)c1nc(N(C)S(C)(=O)=O)nc(-c2ccc(F)cc2)c1/C=C/[C@@H](O)C[C@@H](O)CC(=O)O [Rosuvastatin, rosuvastatin]
absorption (restricted by BCRP) [8]: 50%

SMILES: CC(=O)C[C@@H](c1ccccc1)c1c(O)c2ccccc2oc1=O [S-Warfarin, S-warfarin]
Increase in AUC with fostamatinib [5]: 13% | Individual Cmax differences (warfarin alone to warfarin plus fostamatinib) [5]: −25.6 to 27% | Individual AUC differences [5]: 0.0-36.0% | Prolongation of t½λz [5]: approximately 6 h

Decrease in half-life in the presence of fostamatinib ([6]; human, in vivo): about 1.5 h | Increase in AUC with fostamatinib ([6]; human, in vivo): 74% | Increase in Cmax with fostamatinib ([6]; human, in vivo): 83%
SMILES: CCC(C)(C)C(=O)O[C@H]1C[C@@H](C)C=C2C=C[C@H](C)[C@H](CC[C@@H](O)C[C@@H](O)CC(=O)O)[C@H]21 [Simvastatin acid, simvastatin acid]

Change in tmax with fostamatinib ([6]; human, in vivo): marginal change | Decrease in half-life in the presence of fostamatinib ([6]; human, in vivo): approximately 3 h | Net apparent reduction in clearance ([6]; with fostamatinib): 40.3%
SMILES: CCC(C)(C)C(=O)O[C@H]1C[C@@H](C)C=C2C=C[C@H](C)[C@H](CC[C@@H]3C[C@@H](O)CC(=O)O3)[C@H]21 [Simvastatin, simvastatin]

Source: publication PMC4767723 (Drugs in R&D, 2016)
